Reference: ChEMBL document CHEMBL1123691, “Multisubstrate inhibitors of dopamine beta-hydroxylase. 2. Structure-activity relationships at the phenethylamine binding site” (J Med Chem, 1987)

Key:
[1] = target: T1, Dopamine beta-hydroxylase (Bos taurus) (UniProt P15101); experiment: Percent inhibition against bovine Dopamine beta hydroxylase (DBH) at 10E-4 M
T1 sequence (whole entry): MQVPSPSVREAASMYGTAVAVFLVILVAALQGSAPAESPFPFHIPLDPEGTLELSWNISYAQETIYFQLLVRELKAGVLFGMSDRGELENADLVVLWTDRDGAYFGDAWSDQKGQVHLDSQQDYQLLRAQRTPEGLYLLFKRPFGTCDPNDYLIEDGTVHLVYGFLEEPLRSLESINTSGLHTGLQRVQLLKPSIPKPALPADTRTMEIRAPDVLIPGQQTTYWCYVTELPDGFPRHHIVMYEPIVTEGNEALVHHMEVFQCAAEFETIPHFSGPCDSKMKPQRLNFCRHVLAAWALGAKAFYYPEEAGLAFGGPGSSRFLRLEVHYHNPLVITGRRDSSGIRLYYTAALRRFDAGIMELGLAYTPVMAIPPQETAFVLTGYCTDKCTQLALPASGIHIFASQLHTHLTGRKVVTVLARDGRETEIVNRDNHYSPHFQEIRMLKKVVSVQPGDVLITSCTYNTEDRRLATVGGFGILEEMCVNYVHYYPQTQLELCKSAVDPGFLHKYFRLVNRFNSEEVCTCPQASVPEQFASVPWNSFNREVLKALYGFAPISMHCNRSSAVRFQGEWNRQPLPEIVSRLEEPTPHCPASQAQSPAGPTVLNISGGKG
Outline: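 DBH activity measured in the presence of 10^-4 M compound; result expressed as percent inhibition.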

[2] = target: T1, Dopamine beta-hydroxylase (Bos taurus); experiment: Inhibitor dissociation constant vs. tyramine substrate against Dopamine beta hydroxylase at pH 4.5.
Outline: (§1)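 Homogeneous purified DBH with specific activity 25-42 units/mg, with tyramine as the varied substrate. The pH 4.5 condition is predominantly ordered: phenethylamine binds before oxygen. The pH 6.6 condition is random. Kis is from standard competitive/noncompetitive kinetic fits, reported as mean ± SEM.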

[3] = test system: Rattus norvegicus; experiment: Change in DA/NE (Dopamine/Norepinephrine) ratio after oral dosing (50 mg/kg); assay type: functional
Outline: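 Adult male Okamoto-Aoki SHR given vehicle (5% PEG 400, 1% methocel) or suspended drug orally, two doses 18 h apart. Mesenteric arteries taken 2 h after second dose and homogenized in 0.4 M HClO4 with Na2S2O5 and EDTA at 0 °C. Supernatant incubated 60 min at 37 °C with rat liver COMT and [methyl-3H]-S-adenosylmethionine, pH 9.6 Tris; DA and NE measured.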

[4] = Partition coefficient (logP); assay type: physicochemical; details: octanol/water
Outline: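 Octanol/pH 7.4 phosphate buffer partitioning at four concentrations, with UV assay of each phase. D taken at infinite dilution by linear regression. pKa by titration in 2:1 MeOH-H2O.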

[5] = target: T2, Dopamine beta-hydroxylase (Bos taurus, UniProt P15101); experiment: Inhibitory Concentration against bovine Dopamine beta hydroxylase (DBH); Range is between (4.9-6.5)
T2 sequence (P15101 whole entry): T1 sequence (whole entry)

[6] = target: T2, Dopamine beta-hydroxylase
[7] = target: T2, Dopamine beta-hydroxylase; remark: listed apart in the source
[8] = target: T2, Dopamine beta-hydroxylase; remark: listed apart in the source
[9] = test system: Rattus norvegicus; experiment: Mean arterial blood pressure at 4 hr post drug at ip dose of 100 mg/kg for the indicated number of SHR (spontaneous hypertensive rats) relative to blood pressure before dosing; assay type: functional; details: route intraperitoneal
Outline: (§2)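 Male Okamoto-Aoki SHR, 16–18 weeks, 275-310 g. Femoral artery cannulated under methohexital (10 mg/kg iv), with 2 h recovery, unrestrained. Drug given ip in 20% DMF or po as suspension in 5% PEG 400/1% methocel. BP recorded every 0.5 h for 5–6 h. Mean arterial BP change at 4 h versus predose; mean ± SEM, n rats; vehicle controls run in parallel.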

[10] = target: T2, Dopamine beta-hydroxylase; experiment: Inhibitory Concentration against bovine Dopamine beta hydroxylase (DBH); Range is between (10-14).
[11] = target: T2, Dopamine beta-hydroxylase; experiment: […] against bovine Dopamine beta hydroxylase […]; Range is between (4.2-5.3).
[12] = target: T1, Dopamine beta-hydroxylase (Bos taurus); experiment: Inhibitor dissociation constant vs. tyramine substrate against Dopamine beta hydroxylase at pH 6.6; outline: as §1
[13] = target: T2, Dopamine beta-hydroxylase; experiment: Inhibitory Concentration against bovine Dopamine beta hydroxylase (DBH); Range is between (0.060-0.0877).
[14] = test system: Rattus norvegicus; experiment: Mean arterial blood pressure at 4 hr post drug at ip dose of 50 mg/kg for the indicated number of SHR (spontaneous hypertensive rats) relative to blood pressure before dosing; assay type: functional; details: route intraperitoneal; outline: as §2
[15] = target: T2, Dopamine beta-hydroxylase; remark: listed apart in the source
[16] = target: T2, Dopamine beta-hydroxylase; experiment: Inhibitory Concentration against bovine Dopamine beta hydroxylase (DBH); Range is between (7-38).
[17] = target: T1, Dopamine beta-hydroxylase (Bos taurus); experiment: Inhibitor dissociation constant vs. tyramine substrate against Dopamine beta hydroxylase at pH 6.0
Outline: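 Purified homogeneous DBH, specific activity 25-42 units/mg, assayed at pH 6.0 with tyramine as the varied substrate. Kis taken as slope inhibition constant from Cleland COMP/NONCOMP fits; mean ± SEM.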

[18] = target: T2, Dopamine beta-hydroxylase; remark: listed apart in the source
[19] = target: T2, Dopamine beta-hydroxylase; experiment: Inhibitory Concentration against bovine Dopamine beta hydroxylase (DBH); Range is between (56-72).
[20] = target: T2, Dopamine beta-hydroxylase; remark: listed apart in the source
[21] = target: T2, Dopamine beta-hydroxylase; remark: listed apart in the source
[22] = target: T2, Dopamine beta-hydroxylase; experiment: Inhibitory Concentration against bovine Dopamine beta hydroxylase (DBH); Range is between (1.7-2.4)
[23] = target: T2, Dopamine beta-hydroxylase; remark: listed apart in the source
[24] = target: T2, Dopamine beta-hydroxylase; remark: listed apart in the source
[25] = target: T2, Dopamine beta-hydroxylase; remark: listed apart in the source
[26] = target: T2, Dopamine beta-hydroxylase; remark: listed apart in the source
[27] = target: T2, Dopamine beta-hydroxylase; experiment: Inhibitory Concentration against bovine Dopamine beta hydroxylase (DBH); Range is between (23-41).
[28] = target: T2, Dopamine beta-hydroxylase; remark: listed apart in the source
[29] = target: T2, Dopamine beta-hydroxylase; experiment: Inhibitory Concentration against bovine Dopamine beta hydroxylase (DBH); Range is between (36-102)
[30] = target: T2, Dopamine beta-hydroxylase; remark: listed apart in the source
[31] = target: T2, Dopamine beta-hydroxylase; experiment: Inhibitory Concentration against bovine Dopamine beta hydroxylase (DBH); Range is between (21-37).
[32] = target: T2, Dopamine beta-hydroxylase; experiment: […] against bovine Dopamine beta hydroxylase […]; Range is between (1.8-2.6).
[33] = target: T2, Dopamine beta-hydroxylase; remark: listed apart in the source
[34] = target: T2, Dopamine beta-hydroxylase; remark: listed apart in the source
[35] = target: T2, Dopamine beta-hydroxylase; remark: listed apart in the source
[36] = target: T2, Dopamine beta-hydroxylase; remark: listed apart in the source
[37] = target: T2, Dopamine beta-hydroxylase; remark: listed apart in the source
[38] = test system: Rattus norvegicus; experiment: Mean arterial blood pressure at 4 hr post drug at po dose of 50 mg/kg for the indicated number of SHR (spontaneous hypertensive rats) relative to blood pressure before dosing (expt. no. 12); assay type: functional; outline: as §2
[39] = test system: Rattus norvegicus; experiment: Mean arterial blood pressure at 4 hr post drug at po dose of 50 mg/kg for the indicated number of SHR (spontaneous hypertensive rats) relative to blood pressure before dosing (expt. no. 13); assay type: functional; details: dose 100 mg/kg, in the assay text read “100 mg/kg” for “50 mg/kg”; outline: as §2
[40] = target: T2, Dopamine beta-hydroxylase; remark: listed apart in the source

Compound: COc1ccc(Cn2cc[nH]c2=S)cc1F
- inhibition [1]: 67%

Compound: COc1ccc(Cn2ccnc2S)cc1S(N)(=O)=O
- inhibition [1]: 7%

Compound: Fc1cccc(Cn2cc[nH]c2=S)c1
- Kis [2]: 0.108 µM
- Increase [3]: 364%
- logP [4]: 1.7
- IC50 [5]: 5.6 µM

Compound: Oc1ccc(Cn2cc[nH]c2=S)cc1C(F)(F)F
- IC50 [6]: 121 µM

Compound: COc1ccccc1Cn1cc[nH]c1=S
- inhibition [1]: 68%

Compound: Fc1ccc(Cn2cc[nH]c2=S)cc1
- IC50 [7]: 47 µM

Compound: Oc1c(Cl)cc(Cn2cc[nH]c2=S)cc1Cl
- Increase [3]: 12%
- IC50 [8]: 0.68 µM
- Decrease [9]: 28 mmHg

Compound: S=c1[nH]ccn1Cc1cccc(Cl)c1
- IC50 [10]: 12 µM

Compound: Fc1cc(F)cc(CCCn2cc[nH]c2=S)c1
- IC50 [11]: 4.7 µM

Compound: Oc1c(F)cc(Cn2cc[nH]c2=S)cc1F
- Kis [2]: 0.0057 µM
- Increase [3]: 165%
- logP [4]: 1.08
- Kis [12]: 0.039 µM
- IC50 [13]: 0.074 µM
- Decrease [14]: 36 mmHg

Compound: O=C(O)c1ccc(Cn2ccnc2S)cc1
- inhibition [1]: 1%

Compound: S=c1[nH]ccn1Cc1c(Cl)cc(Cl)cc1Cl
- IC50 [15]: 102 µM

Compound: S=c1[nH]ccn1Cc1ccc(Cl)cc1Cl
- IC50 [16]: 17 µM

Compound: S=c1[nH]ccn1Cc1ccccc1
- Kis [17]: 0.83 µM

Compound: S=c1[nH]ccn1Cc1c(Cl)cccc1Cl
- inhibition [1]: 7%

Compound: O=[N+]([O-])c1ccc(Cn2cc[nH]c2=S)cc1
- IC50 [18]: 53 µM

Compound: Oc1c(F)c(F)c(Cn2cc[nH]c2=S)c(F)c1F
- IC50 [19]: 62 µM

Compound: COc1cccc(Cn2cc[nH]c2=S)c1
- IC50 [20]: 157 µM

Compound: FC(F)(F)c1ccc(Cn2cc[nH]c2=S)cc1
- Kis [17]: 9.04 µM
- inhibition [1]: 25%

Compound: COc1cc(Cl)c(Cn2cc[nH]c2=S)c(Cl)c1
- inhibition [1]: 32%

Compound: Cc1cc(Cn2cc[nH]c2=S)ccc1O
- IC50 [21]: 49 µM

Compound: Oc1ccc(Cn2cc[nH]c2=S)cc1Cl
- IC50 [22]: 2 µM

Compound: S=c1[nH]ccn1Cc1cccc(Cl)c1Cl
- IC50 [23]: 52 µM

Compound: S=c1[nH]ccn1Cc1ccc(Cl)cc1
- IC50 [24]: 96 µM

Compound: S=c1[nH]ccn1Cc1cc(Cl)cc(Cl)c1
- Increase [3]: 197%
- logP [4]: 1.78
- IC50 [25]: 2.4 µM

Compound: COc1ccc(Cn2cc[nH]c2=S)cc1C(F)(F)F
- inhibition [1]: 29%

Compound: Cc1cccc(C)c1Cn1cc[nH]c1=S
- inhibition [1]: 5%

Compound: Oc1ccc(Cn2cc[nH]c2=S)cc1
- Increase [3]: 92%
- logP [4]: 1.02
- Decrease [14]: 22 mmHg

Compound: S=c1[nH]ccn1Cc1cc(Cl)ccc1Cl
- IC50 [26]: 97 µM

Compound: O=[N+]([O-])c1cc(Cn2cc[nH]c2=S)ccc1O
- IC50 [27]: 31 µM

Compound: COc1ccc(Cn2cc[nH]c2=S)cc1Br
- inhibition [1]: 60%

Compound: Oc1ccc(Cn2cc[nH]c2=S)cc1F
- Increase [3]: 78%
- logP [4]: 1.12
- IC50 [28]: 1.5 µM
- Decrease [9]: 32 mmHg

Compound: COc1cccc(OC)c1Cn1cc[nH]c1=S
- inhibition [1]: 10%

Compound: Oc1cc(Cl)c(Cn2cc[nH]c2=S)c(Cl)c1
- IC50 [29]: 75 µM

Compound: COc1c(Cl)cc(Cn2cc[nH]c2=S)cc1Cl
- IC50 [30]: 47 µM

Compound: OCc1ccc(Cn2ccnc2S)cc1
- inhibition [1]: 6%

Compound: S=c1[nH]ccn1Cc1ccc(Cl)c(Cl)c1
- IC50 [31]: 28 µM

Compound: S=c1[nH]ccn1Cc1ccc(Br)cc1
- Kis [17]: 3.42 µM
- inhibition [1]: 43%

Compound: COc1ccc(Cn2cc[nH]c2=S)cc1C
- inhibition [1]: 72%

Compound: Cc1ccccc1Cn1cc[nH]c1=S
- inhibition [1]: 15%

Compound: Cc1ccc(Cn2cc[nH]c2=S)cc1
- Kis [17]: 9.77 µM
- inhibition [1]: 34%

Compound: S=c1[nH]ccn1CCCc1cc(Cl)cc(Cl)c1
- IC50 [32]: 2.1 µM

Compound: Oc1cccc(Cn2cc[nH]c2=S)c1
- IC50 [33]: 148 µM

Compound: Oc1ccccc1Cn1cc[nH]c1=S
- IC50 [34]: 580 µM

Compound: Oc1ccc(Cn2cc[nH]c2=S)cc1O
- IC50 [35]: 2.2 µM

Compound: Oc1ccc(Cn2cc[nH]c2=S)cc1Br
- IC50 [36]: 12 µM

Compound: COc1c(F)cc(Cn2cc[nH]c2=S)cc1F
- IC50 [37]: 36 µM

Compound: S=c1[nH]ccn1Cc1ccccc1Cl
- inhibition [1]: 14%

Compound: Fc1cc(F)cc(Cn2cc[nH]c2=S)c1
- Kis [2]: 0.041 µM
- Increase [3]: 407%
- logP [4]: 1.98
- Decrease [14]: 50 mmHg
- Decrease [38]: 22 mmHg
- Decrease [39]: 28 mmHg

Compound: COc1ccc(Cn2cc[nH]c2=S)cc1[N+](=O)[O-]
- IC50 [40]: 359 µM

Compound: COc1ccc(Cn2cc[nH]c2=S)cc1OC
- inhibition [1]: 15%
